# pIC50: −log10 of the molar value.
# What was measured:
# [1] = test system: Staphylococcus epidermidis; assay: Antibacterial activity against methicillin-susceptible Staphylococcus epidermidis isolate CANWARD-2008 81388 after 24 hrs by microtitre broth dilution method; type: functional; conditions: isolate CANWARD-2008 81388, 24 h
# [2] = test system: Enterococcus faecalis; assay: Antibacterial activity against Enterococcus faecalis ATCC 29212 after 24 hrs by microtitre broth dilution method; type: functional; conditions: ATCC 29212, 24 h
# [3] = test system: Pseudomonas aeruginosa; assay: Antibacterial activity against pandrug-resistant Pseudomonas aeruginosa isolate 101243; type: functional
# [4] = test system: Pseudomonas aeruginosa; assay: Antibacterial activity against multidrug/extremely drug-resistant/colistin-susceptible Pseudomonas aeruginosa isolate 259-96918; type: functional
# [5] = test system: Acinetobacter baumannii; assay: Antibacterial activity against Acinetobacter baumannii isolate CAN-ICU 63169 after 24 hrs by microtitre broth dilution method; type: functional; conditions: isolate CAN-ICU 63169, 24 h
# [6] = test system: Pseudomonas aeruginosa; assay: Antibacterial activity against multidrug-resistant/tobramycin-susceptible Pseudomonas aeruginosa isolate 86141; type: functional
# [7] = test system: Pseudomonas aeruginosa; assay: Antibacterial activity against multidrug/extremely drug-resistant/colistin-susceptible Pseudomonas aeruginosa isolate 262-101856; type: functional
# [8] = test system: Pseudomonas aeruginosa; assay: Antibacterial activity against multidrug-resistant/tobramycin-susceptible Pseudomonas aeruginosa isolate 84745; type: functional
# [9] = Inhibition of circular DNA translation in Escherichia coli S30 extract after 60 mins by luciferase reporter gene assay
# How it was run: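 Translation was run in an E. coli S30 extract with a luciferase read-out. Luminescence is expressed as a percentage of the no-antibiotic control, taken as 100%.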
# [10] = test system: Staphylococcus aureus; assay: Antibacterial activity against methicillin-resistant Staphylococcus aureus ATCC 33592 after 24 hrs by microtitre broth dilution method; type: functional; conditions: ATCC 33592, 24 h
# [11] = test system: Escherichia coli; assay: Antibacterial activity against gentamicin-resistant Escherichia coli isolate CAN-ICU 61714 after 24 hrs by microtitre broth dilution method; type: functional; conditions: isolate CAN-ICU 61714, 24 h
# [12] = test system: Pseudomonas aeruginosa; assay: Antibacterial activity against extremely drug-resistant Pseudomonas aeruginosa isolate 104354 infected in Galleria mellonella assessed as larvae survival at 75 mg/kg administered as single dose measured after 96 hrs; type: functional; conditions: isolate 104354, 96 h
# How it was run: (§1)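 Galleria mellonella larvae were infected with 10^6 CFU of XDR P. aeruginosa #104354, resistant to all antipseudomonal classes except colistin. A single injected drug dose was given 2 h post-infection: 50 mg/kg with survival read at 24 h, or 75 mg/kg with survival read at 96 h. Controls were infected untreated larvae and PBS-injected larvae. Two independent experiments of 15 larvae each (n = 30).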
# [13] = test system: Staphylococcus aureus; assay: Antibacterial activity against Staphylococcus aureus ATCC 29213 after 24 hrs by microtitre broth dilution method; type: functional; conditions: ATCC 29213, 24 h
# [14] = test system: Pseudomonas aeruginosa; assay: Antibacterial activity against multidrug-resistant/tobramycin-susceptible Pseudomonas aeruginosa isolate 83182; type: functional
# [15] = test system: Pseudomonas aeruginosa; assay: Induction of cytoplasmic membrane depolarization in Pseudomonas aeruginosa PAO1 by DiSC3(5) dye based fluorescence assay; type: functional
# [16] = test system: Stenotrophomonas maltophilia; assay: Antibacterial activity against Stenotrophomonas maltophilia isolate CAN-ICU 62584 after 24 hrs by microtitre broth dilution method; type: functional; conditions: isolate CAN-ICU 62584, 24 h
# [17] = test system: Streptococcus pneumoniae; assay: Antibacterial activity against Streptococcus pneumoniae ATCC 49619 after 24 hrs by microtitre broth dilution method; type: functional; conditions: ATCC 49619, 24 h
# [18] = test system: Pseudomonas aeruginosa; assay: Antibacterial activity against gentamicin/tobramycin-resistant Pseudomonas aeruginosa isolate CANWARD-2011 96846 after 24 hrs by microtitre broth dilution method; type: functional; conditions: isolate CANWARD-2011 96846, 24 h
# [19] = test system: Pseudomonas aeruginosa; assay: Antibacterial activity against multidrug/extremely drug-resistant/colistin-susceptible Pseudomonas aeruginosa isolate 101885; type: functional
# [20] = test system: Pseudomonas aeruginosa; assay: Antibacterial activity against pandrug-resistant Pseudomonas aeruginosa isolate 91433; type: functional
# [21] = test system: Pseudomonas aeruginosa; assay: Antibacterial activity against multidrug-resistant/tobramycin-susceptible Pseudomonas aeruginosa isolate 80621; type: functional
# [22] = test system: Pseudomonas aeruginosa; assay: Antibacterial activity against extremely drug-resistant Pseudomonas aeruginosa isolate 104354 infected in Galleria mellonella assessed as larvae survival at 50 mg/kg administered as single dose measured after 24 hrs (reference value: 27 %); type: functional; conditions: isolate 104354, 24 h; how it was run: as §1
# [23] = test system: Escherichia coli; assay: Antibacterial activity against amikacin-resistant Escherichia coli isolate CAN-ICU 63074 after 24 hrs by microtitre broth dilution method; type: functional; conditions: isolate CAN-ICU 63074, 24 h
# [24] = test system: Escherichia coli; assay: Antibacterial activity against gentamicin/tobramycin/ciprofloxacin-resistant Escherichia coli isolate CANWARD-2011 97615 harboring AAC3-2A after 24 hrs by microtitre broth dilution method; type: functional; conditions: isolate CANWARD-2011 97615, 24 h
# [25] = test system: Escherichia coli; assay: Antibacterial activity against Escherichia coli ATCC 25922 after 24 hrs by microtitre broth dilution method; type: functional; conditions: ATCC 25922, 24 h
# [26] = test system: Enterococcus faecium; assay: Antibacterial activity against Enterococcus faecium ATCC 27270 after 24 hrs by microtitre broth dilution method; type: functional; conditions: ATCC 27270, 24 h
# [27] = test system: Pseudomonas aeruginosa; assay: Antibacterial activity against multidrug/extremely drug-resistant/colistin-susceptible Pseudomonas aeruginosa isolate 264-104354; type: functional
# [28] = test system: Pseudomonas aeruginosa; assay: Antibacterial activity against multidrug-resistant/tobramycin-susceptible Pseudomonas aeruginosa isolate 86067; type: functional
# [29] = test system: Pseudomonas aeruginosa; assay: Antibacterial activity against gentamicin-resistant Pseudomonas aeruginosa isolate CAN-ICU 62308 after 24 hrs by microtitre broth dilution method; type: functional; conditions: isolate CAN-ICU 62308, 24 h
# [30] = test system: Pseudomonas aeruginosa; assay: Antibacterial activity against Pseudomonas aeruginosa ATCC 27853 after 24 hrs by microtitre broth dilution method; type: functional; conditions: ATCC 27853, 24 h
# [31] = test system: Pseudomonas aeruginosa; assay: Ratio of MIC for Pseudomonas aeruginosa PAO1 after 25 serial passages to MIC for Pseudomonas aeruginosa PAO1 prior to 25 serial passages; type: functional
# How it was run: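 P. aeruginosa PAO1 exposed to sub-inhibitory (0.5 x MIC) drug over successive subcultures as a resistance-selection procedure. MIC compared after versus before passaging.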
# [32] = test system: Pseudomonas aeruginosa; assay: Antibacterial activity against multidrug-resistant/tobramycin-susceptible Pseudomonas aeruginosa isolate 85322; type: functional
# [33] = test system: Pseudomonas aeruginosa; assay: Antibacterial activity against multidrug/extremely drug-resistant/colistin-susceptible Pseudomonas aeruginosa isolate 260-97103; type: functional
# [34] = test system: Pseudomonas aeruginosa; assay: Antibacterial activity against multidrug-resistant/tobramycin-susceptible Pseudomonas aeruginosa isolate 108590; type: functional
# [35] = test system: Pseudomonas aeruginosa; assay: Antibacterial activity against Pseudomonas aeruginosa PAO1; type: functional
# [36] = test system: Pseudomonas aeruginosa; assay: Antibacterial activity against multidrug/extremely drug-resistant/colistin-susceptible Pseudomonas aeruginosa isolate 100036; type: functional
# [37] = test system: Pseudomonas aeruginosa; assay: Antibacterial activity against multidrug-resistant/tobramycin-susceptible Pseudomonas aeruginosa isolate 92014; type: functional
# [38] = test system: Klebsiella pneumoniae; assay: Antibacterial activity against Klebsiella pneumoniae ATCC 13883 after 24 hrs by microtitre broth dilution method; type: functional; conditions: ATCC 13883, 24 h
# [39] = test system: Pseudomonas aeruginosa; assay: Antibacterial activity against multidrug-resistant/tobramycin-susceptible Pseudomonas aeruginosa isolate 86079; type: functional
# [40] = test system: Pseudomonas aeruginosa; assay: Antibacterial activity against multidrug-resistant/tobramycin-susceptible Pseudomonas aeruginosa isolate 79199; type: functional
# [41] = test system: Staphylococcus epidermidis; assay: Antibacterial activity against methicillin-resistant Staphylococcus epidermidis isolate CAN-ICU 61589 after 24 hrs by microtitre broth dilution method; type: functional; conditions: isolate CAN-ICU 61589, 24 h
# [42] = test system: Pseudomonas aeruginosa; assay: Antibacterial activity against multidrug-resistant/tobramycin-susceptible Pseudomonas aeruginosa isolate 86053; type: functional
# [43] = test system: Pseudomonas aeruginosa; assay: Antibacterial activity against multidrug-resistant/tobramycin-susceptible Pseudomonas aeruginosa isolate 86052; type: functional
compound,measurement,setting,value
NC[C@H]1O[C@H](O[C@H]2[C@H](O)[C@@H](O[C@H]3O[C@H](CO)[C@@H](O)[C@H](N)[C@H]3O)[C@H](N)C[C@@H]2N)[C@H](N)C[C@@H]1O [TOBRAMYCIN],MIC,[1],≤ 0.25 µg/mL
same,MIC,[2],8 µg/mL
same,MIC,[3],> 64 µg/mL
same,MIC,[4],> 64 µg/mL
same,MIC,[5],32 µg/mL
same,MIC,[6],1 µg/mL
same,MIC,[7],> 64 µg/mL
same,MIC,[8],1 µg/mL
same,pIC50,[9],8.21
same,MIC,[10],≤ 0.25 µg/mL
same,MIC,[11],8 µg/mL
same,survival at 75 mg/kg,[12],0%
same,MIC,[13],≤ 0.25 µg/mL
same,MIC,[14],1 µg/mL
same,Activity,[15],Dose-dependent effect
same,MIC,[16],> 512 µg/mL
same,MIC,[17],2 µg/mL
same,MIC,[18],256 µg/mL
same,MIC,[19],< 0.5 µg/mL
same,MIC,[20],8 µg/mL
same,MIC,[21],2 µg/mL
same,survival at 50 mg/kg,[22],20%
same,MIC,[23],8 µg/mL
same,MIC,[24],128 µg/mL
same,MIC,[25],0.5 µg/mL
same,MIC,[26],8 µg/mL
same,MIC,[27],> 64 µg/mL
same,MIC,[28],> 64 µg/mL
same,MIC,[29],16 µg/mL
same,MIC,[30],0.5 µg/mL
same,Ratio,[31],512
same,MIC,[32],1 µg/mL
same,MIC,[33],32 µg/mL
same,MIC,[34],4 µg/mL
same,MIC,[35],0.5 µg/mL
same,MIC,[36],64 µg/mL
same,MIC,[37],1 µg/mL
same,MIC,[38],≤ 0.25 µg/mL
same,MIC,[39],2 µg/mL
same,MIC,[40],2 µg/mL
same,MIC,[41],1 µg/mL
same,MIC,[42],1 µg/mL
same,MIC,[43],1 µg/mL
